For assay [1], the species on record is Rattus norvegicus. The experiment in a line: Selectivity ratio of IC50 for rat recombinant GLuR1 to IC50 for rat recombinant NR1-NR2D receptor. The method in brief: (§1)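 Ratio of fitted IC50 values, either NR2A/NR2D or GluR1/NR2D, from two-electrode voltage-clamp Hill fits in oocytes. Where noted, calculated from IC50 values rounded to the nearest μM.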
Assay [2] is filed under the species Rattus norvegicus. Nature of the assay: Selectivity ratio of IC50 for rat recombinant NR1-NR2A receptor to IC50 for rat recombinant NR1-NR2D receptor. An outline of the steps:
as §1

Assay [3] addresses Glutamate NMDA receptor; Grin1/Grin2a (Rattus norvegicus, UniProt P35439+Q00959). The experiment in a line: Antagonist activity at rat recombinant NR1-NR2A receptor expressed in Xenopus oocytes at holding potential of -40mV by two-electrode voltage-clamp electrophysiology. It counts as functional, cell-based, Oocyte. An outline of the steps:
(§2)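 Oocytes expressing rat NR1-1a with NR2A, NR2B, NR2C or NR2D, clamped at −40 mV in Ba2+/HEPES recording solution pH 7.4, 23°C. Current evoked by 100 μM glutamate plus 30 μM glycine. Final DMSO 0.05-0.5%, 5-7 inhibitor concentrations, ≥4 oocytes each. IC50 from Hill fit of normalized mean composite data. […] Some NR2A oocytes given BAPTA-AM or K-BAPTA.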

Assay [4] has as its target Glutamate NMDA receptor; Grin1/Grin2b (Rattus norvegicus, UniProt P35439+Q00960). Nature of the assay: Antagonist activity at rat recombinant NR1-NR2B receptor expressed in Xenopus oocytes at holding potential of -40mV by two-electrode voltage-clamp electrophysiology. In kind it is functional, cell-based, Oocyte. An outline of the steps:
as §2

For assay [5], the target named is Glutamate NMDA receptor; Grin1/Grin2c (Rattus norvegicus, UniProt P35439+Q00961). Nature of the assay: Antagonist activity at rat recombinant NR1-NR2C receptor expressed in Xenopus oocytes at holding potential of -40mV by two-electrode voltage-clamp electrophysiology. It counts as functional, cell-based, Oocyte. The method in brief: as §2
Glutamate NMDA receptor; Grin1/Grin2c, sequence (Q00961 whole entry, other chains not shown): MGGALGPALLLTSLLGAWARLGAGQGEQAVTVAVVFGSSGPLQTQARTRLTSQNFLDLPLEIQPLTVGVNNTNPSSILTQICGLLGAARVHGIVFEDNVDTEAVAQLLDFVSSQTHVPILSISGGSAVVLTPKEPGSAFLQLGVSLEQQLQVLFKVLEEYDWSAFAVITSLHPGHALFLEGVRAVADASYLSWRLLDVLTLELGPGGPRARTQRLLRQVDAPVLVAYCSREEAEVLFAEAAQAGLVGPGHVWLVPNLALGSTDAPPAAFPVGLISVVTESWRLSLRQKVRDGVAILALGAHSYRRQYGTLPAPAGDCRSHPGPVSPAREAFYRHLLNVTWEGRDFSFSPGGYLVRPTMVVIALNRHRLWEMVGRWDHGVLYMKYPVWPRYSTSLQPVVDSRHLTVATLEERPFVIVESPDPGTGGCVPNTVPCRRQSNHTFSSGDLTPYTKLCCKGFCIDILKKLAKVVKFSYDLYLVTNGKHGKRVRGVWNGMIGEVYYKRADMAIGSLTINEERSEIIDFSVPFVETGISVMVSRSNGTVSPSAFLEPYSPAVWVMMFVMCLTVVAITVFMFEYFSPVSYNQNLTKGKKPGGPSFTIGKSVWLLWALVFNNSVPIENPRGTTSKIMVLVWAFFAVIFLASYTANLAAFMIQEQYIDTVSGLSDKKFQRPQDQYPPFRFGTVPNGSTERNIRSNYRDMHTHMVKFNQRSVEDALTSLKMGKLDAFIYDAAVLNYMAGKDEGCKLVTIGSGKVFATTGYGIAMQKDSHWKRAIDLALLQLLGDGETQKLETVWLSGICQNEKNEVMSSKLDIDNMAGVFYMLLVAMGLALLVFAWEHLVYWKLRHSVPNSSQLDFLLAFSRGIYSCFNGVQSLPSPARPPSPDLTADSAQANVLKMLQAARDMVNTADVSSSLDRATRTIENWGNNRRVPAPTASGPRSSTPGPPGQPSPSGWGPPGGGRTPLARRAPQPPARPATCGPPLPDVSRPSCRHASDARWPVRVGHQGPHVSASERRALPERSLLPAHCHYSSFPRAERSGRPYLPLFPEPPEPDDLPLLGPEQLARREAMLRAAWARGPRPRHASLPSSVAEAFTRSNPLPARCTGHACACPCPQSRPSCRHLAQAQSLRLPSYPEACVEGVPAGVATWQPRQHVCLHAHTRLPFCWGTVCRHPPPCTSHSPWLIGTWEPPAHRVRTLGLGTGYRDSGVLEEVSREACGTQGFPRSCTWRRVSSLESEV
(In general: Two-electrode voltage clamp is typically applied to oocytes expressing channels or transporters.)

In assay [6] the target is Ionotropic glutamate receptor NMDA 1/2D (Rattus norvegicus, UniProt P35439+Q62645). The experiment in a line: Antagonist activity at rat recombinant NR1-NR2D receptor expressed in Xenopus oocytes at holding potential of -40mV by two-electrode voltage-clamp electrophysiology. It counts as functional, cell-based, Oocyte. An outline of the steps:
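Oocytes expressing rat NR1-1a with NR2A, NR2B, NR2C or NR2D, clamped at −40 mV in Ba2+/HEPES recording solution pH 7.4, 23°C. Current evoked by 100 μM glutamate plus 30 μM glycine. Final DMSO 0.05-0.5%, 5-7 inhibitor concentrations, ≥4 oocytes each. IC50 from Hill fit of normalized mean composite data. Some NR2A oocytes given BAPTA-AM or K-BAPTA.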

For assay [7], the target named is Glutamate receptor 1 (Rattus norvegicus, UniProt P19490). Nature of the assay: Antagonist activity at rat recombinant GLuR1 expressed in Xenopus oocytes assessed as inhibition of glutamate-induced current by two-electrode voltage-clamp electrophysiology. It counts as functional, cell-based, Oocyte. An outline of the steps: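 Two-electrode voltage clamp at −40 mV on Xenopus oocytes expressing rat GluR1, perfused with 90 NaCl, 1.0 KCl, 0.5 BaCl2, 0.005 EDTA, 10 HEPES (mM), pH 7.4, 23°C; activated by 100 μM glutamate. From 20 mM DMSO stocks, 5-7 concentrations, ≥4 oocytes each. Hill fit to mean composite curves normalized to control, minimum usually fixed at 0. Response >75% at 100 μM reported as >300 μM.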
Glutamate receptor 1, sequence (P19490 whole entry, the tested form may be a part): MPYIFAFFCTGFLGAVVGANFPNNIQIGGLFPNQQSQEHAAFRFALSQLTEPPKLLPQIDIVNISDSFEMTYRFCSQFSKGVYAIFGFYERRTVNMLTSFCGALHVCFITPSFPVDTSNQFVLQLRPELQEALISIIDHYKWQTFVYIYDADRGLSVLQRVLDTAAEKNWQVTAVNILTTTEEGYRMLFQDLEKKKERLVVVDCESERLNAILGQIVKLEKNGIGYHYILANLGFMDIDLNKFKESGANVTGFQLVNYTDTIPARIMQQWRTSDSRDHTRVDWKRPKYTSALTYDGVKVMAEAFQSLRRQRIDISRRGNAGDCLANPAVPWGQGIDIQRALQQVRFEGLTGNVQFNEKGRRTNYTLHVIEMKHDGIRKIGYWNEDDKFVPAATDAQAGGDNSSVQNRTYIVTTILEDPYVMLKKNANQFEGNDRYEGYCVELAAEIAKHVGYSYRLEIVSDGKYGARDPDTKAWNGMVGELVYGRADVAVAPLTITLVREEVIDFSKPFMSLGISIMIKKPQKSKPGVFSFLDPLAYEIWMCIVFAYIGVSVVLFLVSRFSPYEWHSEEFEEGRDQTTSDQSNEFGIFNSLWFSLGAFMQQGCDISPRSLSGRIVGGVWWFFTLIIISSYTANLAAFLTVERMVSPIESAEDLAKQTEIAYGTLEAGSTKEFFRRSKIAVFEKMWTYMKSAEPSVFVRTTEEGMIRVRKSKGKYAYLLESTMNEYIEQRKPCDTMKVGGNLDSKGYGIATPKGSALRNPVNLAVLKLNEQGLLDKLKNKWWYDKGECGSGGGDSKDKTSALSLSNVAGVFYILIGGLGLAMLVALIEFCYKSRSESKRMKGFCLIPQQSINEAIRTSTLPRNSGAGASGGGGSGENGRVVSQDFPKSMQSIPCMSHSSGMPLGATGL

Glutamate NMDA receptor; Grin1/Grin2b, sequence (Q00960 whole entry, other chains not shown): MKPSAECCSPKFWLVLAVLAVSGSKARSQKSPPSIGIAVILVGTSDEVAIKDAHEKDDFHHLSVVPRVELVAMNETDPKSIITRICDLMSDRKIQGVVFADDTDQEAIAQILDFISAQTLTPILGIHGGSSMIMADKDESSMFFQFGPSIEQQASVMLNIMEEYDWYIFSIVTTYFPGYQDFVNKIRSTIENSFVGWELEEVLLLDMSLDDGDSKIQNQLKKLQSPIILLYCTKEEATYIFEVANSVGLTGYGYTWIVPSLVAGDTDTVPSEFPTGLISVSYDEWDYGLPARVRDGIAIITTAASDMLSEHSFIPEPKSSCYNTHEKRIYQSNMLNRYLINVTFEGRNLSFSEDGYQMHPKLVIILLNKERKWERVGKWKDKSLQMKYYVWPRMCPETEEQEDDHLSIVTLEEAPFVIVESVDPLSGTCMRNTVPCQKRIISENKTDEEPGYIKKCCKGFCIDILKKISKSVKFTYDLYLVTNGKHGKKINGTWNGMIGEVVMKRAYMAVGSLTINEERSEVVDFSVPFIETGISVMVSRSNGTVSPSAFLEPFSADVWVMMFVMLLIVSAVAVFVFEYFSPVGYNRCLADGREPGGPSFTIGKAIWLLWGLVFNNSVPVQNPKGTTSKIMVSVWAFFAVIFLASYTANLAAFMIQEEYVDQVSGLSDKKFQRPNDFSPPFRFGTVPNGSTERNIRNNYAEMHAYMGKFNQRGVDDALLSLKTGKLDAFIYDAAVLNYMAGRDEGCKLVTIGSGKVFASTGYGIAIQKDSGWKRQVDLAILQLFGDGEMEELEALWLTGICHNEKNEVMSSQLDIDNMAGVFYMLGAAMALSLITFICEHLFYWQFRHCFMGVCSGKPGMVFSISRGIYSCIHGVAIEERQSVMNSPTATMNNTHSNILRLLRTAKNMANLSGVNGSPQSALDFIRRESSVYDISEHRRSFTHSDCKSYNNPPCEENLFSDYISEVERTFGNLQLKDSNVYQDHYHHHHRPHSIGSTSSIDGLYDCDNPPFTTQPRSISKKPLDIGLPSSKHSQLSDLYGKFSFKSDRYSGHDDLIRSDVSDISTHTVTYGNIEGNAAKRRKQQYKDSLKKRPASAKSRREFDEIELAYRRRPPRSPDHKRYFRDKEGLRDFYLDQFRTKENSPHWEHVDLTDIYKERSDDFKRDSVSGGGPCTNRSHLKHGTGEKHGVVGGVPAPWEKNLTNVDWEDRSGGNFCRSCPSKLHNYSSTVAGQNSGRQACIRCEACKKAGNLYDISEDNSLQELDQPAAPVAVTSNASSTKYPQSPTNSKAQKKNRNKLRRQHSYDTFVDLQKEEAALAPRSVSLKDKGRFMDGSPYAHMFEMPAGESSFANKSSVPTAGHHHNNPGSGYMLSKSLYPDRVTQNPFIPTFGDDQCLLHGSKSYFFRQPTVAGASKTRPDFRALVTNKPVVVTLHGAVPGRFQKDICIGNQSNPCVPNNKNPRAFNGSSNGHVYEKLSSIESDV
Ionotropic glutamate receptor NMDA 1/2D, sequence (Q62645 whole entry, other chains not shown): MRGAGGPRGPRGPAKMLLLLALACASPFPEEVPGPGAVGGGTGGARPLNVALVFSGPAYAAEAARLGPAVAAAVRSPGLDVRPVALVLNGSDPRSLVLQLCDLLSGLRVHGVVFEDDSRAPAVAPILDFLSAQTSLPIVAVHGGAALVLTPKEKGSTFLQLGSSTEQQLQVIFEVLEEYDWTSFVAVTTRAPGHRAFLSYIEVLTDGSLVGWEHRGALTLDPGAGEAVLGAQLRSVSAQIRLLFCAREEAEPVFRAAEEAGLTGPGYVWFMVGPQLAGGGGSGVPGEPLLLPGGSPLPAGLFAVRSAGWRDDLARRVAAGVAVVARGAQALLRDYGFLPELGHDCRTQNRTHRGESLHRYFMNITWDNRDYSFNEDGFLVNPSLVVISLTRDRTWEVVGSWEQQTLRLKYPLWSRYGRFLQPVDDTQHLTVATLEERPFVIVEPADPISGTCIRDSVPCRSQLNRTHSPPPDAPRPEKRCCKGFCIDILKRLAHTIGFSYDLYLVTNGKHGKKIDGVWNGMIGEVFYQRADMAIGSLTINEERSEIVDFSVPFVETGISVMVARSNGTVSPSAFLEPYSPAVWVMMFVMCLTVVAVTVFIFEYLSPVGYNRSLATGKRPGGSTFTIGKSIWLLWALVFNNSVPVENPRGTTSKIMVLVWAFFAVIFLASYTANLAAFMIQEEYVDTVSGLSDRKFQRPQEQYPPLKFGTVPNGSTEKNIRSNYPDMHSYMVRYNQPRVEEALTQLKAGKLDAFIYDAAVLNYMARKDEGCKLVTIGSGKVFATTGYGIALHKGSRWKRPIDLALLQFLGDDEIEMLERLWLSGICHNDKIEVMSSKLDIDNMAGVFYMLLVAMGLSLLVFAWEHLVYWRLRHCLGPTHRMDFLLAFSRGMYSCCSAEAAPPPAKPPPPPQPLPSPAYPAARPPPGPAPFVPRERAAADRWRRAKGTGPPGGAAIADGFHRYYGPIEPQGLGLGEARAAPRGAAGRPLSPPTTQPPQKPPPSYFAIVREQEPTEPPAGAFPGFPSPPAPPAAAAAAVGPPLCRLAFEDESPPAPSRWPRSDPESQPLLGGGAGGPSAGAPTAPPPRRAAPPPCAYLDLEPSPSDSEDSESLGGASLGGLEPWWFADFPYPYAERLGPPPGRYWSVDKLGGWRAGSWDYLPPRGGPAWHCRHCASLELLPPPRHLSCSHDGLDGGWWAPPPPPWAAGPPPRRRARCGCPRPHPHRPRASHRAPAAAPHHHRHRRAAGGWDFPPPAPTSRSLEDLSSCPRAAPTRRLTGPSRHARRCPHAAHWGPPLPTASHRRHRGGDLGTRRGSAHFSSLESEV

Consider `O=C(O)c1ccc(-n2c(/C=C/c3cccc([N+](=O)[O-])c3)nc3ccc(Cl)cc3c2=O)cc1`, for which the Ratio IC50 in assay [1] is 7; in assay [2], 16.

The IC50 is the midpoint of a concentration-inhibition curve. With `Cc1nc2ccc(I)cc2c(=O)n1-c1ccc(C(=O)O)cc1`, the IC50 in assay [3] (read-out: IC50), in assay [4] (read-out: IC50), in assay [5], in assay [6] and in assay [7] was over 300 µM each time. The Ratio IC50 in assay [1] came out at 1.

On to `O=c1c2cc(I)ccc2nc(/C=C/c2cccnc2)n1-c1cccc([N+](=O)[O-])c1`, for which the IC50 in assay [3] (read-out: IC50), in assay [4] (read-out: IC50), in assay [5], in assay [6] and in assay [7] was over 300 µM in each case. Further, the Ratio IC50 in assay [1] is 1.

With `COc1ccc2nc(/C=C/c3ccc([N+](=O)[O-])cc3)n(-c3ccc(C(=O)O)cc3)c(=O)c2c1`, the IC50 in assay [3] (read-out: IC50) is 197 µM; in assay [4] (read-out: IC50), 206 µM; in assay [5] it was 13 µM; in assay [6] it was 7 µM; in assay [7], over 300 µM. In assay [2], the Ratio IC50 came to 28.

Regarding `O=C(O)c1cccc(-n2c(/C=C/c3ccc([N+](=O)[O-])cc3)nc3ccc(I)cc3c2=O)c1`, the IC50 in assay [3] (read-out: IC50) is over 300 µM; in assay [4] (read-out: IC50) it was 279 µM; in assay [5] it was 9 µM; in assay [6], 8 µM; in assay [7], over 300 µM.

On to `N#Cc1ccc(/C=C/c2nc3ccccc3c(=O)n2-c2ccc(C(=O)O)cc2)cc1`, for which the 50% inhibitory concentration (IC50) in assay [3] (read-out: IC50) is 94 µM; in assay [4] (read-out: IC50), 106 µM; in assay [5], 28 µM; in assay [6], 34 µM; in assay [7], over 300 µM. Also, in assay [2], the Ratio IC50 stood at 3.

Turning to `O=C(O)COc1ccc(/C=C/c2nc3ccccc3c(=O)n2-c2ccc(C(=O)O)cc2)cc1`, the concentration for half-maximal inhibition (IC50) in assay [3] (read-out: IC50), in assay [4] (read-out: IC50), in assay [5], in assay [6] and in assay [7] was over 300 µM each time. Besides, the Ratio IC50 in assay [1] worked out at 1.

On to `O=C(O)c1ccc(-n2c(/C=C/c3ccc4ccccc4c3)nc3ccccc3c2=O)cc1`, for which the IC50 in assay [3] (read-out: IC50) was 21 µM; in assay [4] (read-out: IC50), 31 µM; in assay [5] it was 14 µM; in assay [6] it was 6 µM; in assay [7] it was over 300 µM. Moreover, the Ratio IC50 in assay [2] was determined as 4.

With `O=c1c2ccccc2nc(/C=C/c2cccc([N+](=O)[O-])c2)n1-c1ccccc1`, the 50% inhibitory concentration (IC50) in assay [3] (read-out: IC50), in assay [4] (read-out: IC50), in assay [5], in assay [6] and in assay [7] was over 300 µM each time. For the same compound, the Ratio IC50 in assay [1] amounted to 1.

For `Cc1ccc(/C=C/c2nc3ccccc3c(=O)n2-c2ccc(C(=O)O)cc2)cc1`, the IC50 in assay [3] (read-out: IC50) was 41 µM; in assay [4] (read-out: IC50) it was 138 µM; in assay [6] it was 17 µM; in assay [7], over 300 µM. For the same compound, in assay [2], the Ratio IC50 was 2.

Regarding `O=C(O)c1ccc(-n2c(/C=C/c3ccc4c(c3)OCCO4)nc3ccccc3c2=O)cc1`, the IC50 in assay [3] (read-out: IC50) was over 300 µM; in assay [4] (read-out: IC50), 262 µM; in assay [5] it was 26 µM; in assay [6] it was 16 µM; in assay [7] it was over 300 µM.

For the compound `COc1ccc2nc(/C=C/c3cccc([N+](=O)[O-])c3)n(-c3ccc(C(N)=O)cc3)c(=O)c2c1`, the IC50 is over 300 µM in assay [3] (read-out: IC50); 82 µM in assay [4] (read-out: IC50); 58 µM in assay [5]; over 300 µM in assay [6]; over 300 µM in assay [7]. The Ratio IC50 in assay [1] stood at 1.

For the compound `Cc1cccc(/C=C/c2nc3ccccc3c(=O)n2-c2ccc(C(=O)O)cc2)c1`, the concentration for half-maximal inhibition (IC50) in assay [3] (read-out: IC50) was 21 µM; in assay [4] (read-out: IC50), 34 µM; in assay [6] it was 18 µM; in assay [7] it was over 300 µM. For the same compound, the Ratio IC50 in assay [2] was determined as 1.

Turning to `C=CCOc1ccc(/C=C/c2nc3ccccc3c(=O)n2-c2ccc(C(=O)O)cc2)cc1`, the IC50 in assay [3] (read-out: IC50) was over 300 µM; in assay [4] (read-out: IC50) it was 144 µM; in assay [5] it was 111 µM; in assay [6], 30 µM; in assay [7], over 300 µM.

Regarding `COc1ccc2nc(/C=C/c3cccc(C(=O)O)c3)n(-c3ccc(C(=O)O)cc3)c(=O)c2c1`, the IC50 was over 300 µM in assay [3] (read-out: IC50); over 300 µM in assay [4] (read-out: IC50); over 300 µM in assay [5]; 131 µM in assay [6]; over 300 µM in assay [7].

Regarding `Cc1ccc(-n2c(/C=C/c3cccnc3)nc3ccc(I)cc3c2=O)cc1`, the half-inhibitory concentration (IC50) in assay [3] (read-out: IC50), in assay [4] (read-out: IC50), in assay [5], in assay [6] and in assay [7] was over 300 µM in each case. In addition, in assay [1], the Ratio IC50 stood at 1.

For `O=C(O)c1ccc(-n2c(/C=C/c3ccc([N+](=O)[O-])cc3)nc3c(Cl)cc(Cl)cc3c2=O)cc1`, the half-maximal inhibitory concentration (IC50) in assay [3] (read-out: IC50) is over 300 µM; in assay [4] (read-out: IC50), over 300 µM; in assay [5] it was 9 µM; in assay [6] it was 6 µM; in assay [7] it was over 300 µM.

Consider `Cc1ccc2nc(CCc3ccccc3)n(-c3ccc(C(=O)O)cc3)c(=O)c2c1`, for which the IC50 in assay [3] (read-out: IC50) was over 300 µM; in assay [4] (read-out: IC50), 78 µM; in assay [5], 184 µM; in assay [6], 282 µM; in assay [7] it was over 300 µM.

Consider `Cc1cccc(-n2c(/C=C/c3cccnc3)nc3ccc(I)cc3c2=O)c1`, for which the half-inhibitory concentration (IC50) is over 300 µM in assay [3] (read-out: IC50); over 300 µM in assay [4] (read-out: IC50); 241 µM in assay [5]; over 300 µM in assay [6]; over 300 µM in assay [7]. In addition, the Ratio IC50 in assay [1] came out at 1.

In the case of `O=C(O)c1ccc(-n2c(/C=C/c3ccccc3C(F)(F)F)nc3ccccc3c2=O)cc1`, the IC50 in assay [4] (read-out: IC50) is over 300 µM; in assay [6], 28 µM; in assay [7] it was over 300 µM.

Regarding `O=C(O)c1ccc(-n2c(/C=C/c3cccc([N+](=O)[O-])c3)nc3ccc([N+](=O)[O-])cc3c2=O)cc1`, the IC50 entry in assay [3] (oocyte) was “Not Active”; in assay [4] (oocyte), “Not Active”; in assay [5], 204 µM; in assay [6] it was 90 µM; in assay [7], over 300 µM.

For `O=C(O)c1ccc(-n2c(/C=C/c3cccc([N+](=O)[O-])c3)nc3cccc(Cl)c3c2=O)cc1`, the IC50 in assay [3] (read-out: IC50) is over 300 µM; in assay [4] (read-out: IC50) it was 110 µM; in assay [5], 22 µM; in assay [6], 14 µM; in assay [7] it was over 300 µM.

For the compound `COc1ccc(-n2c(/C=C/c3cccnc3)nc3ccc(I)cc3c2=O)cc1`, the concentration for half-maximal inhibition (IC50) in assay [3] (read-out: IC50), in assay [4] (read-out: IC50), in assay [5], in assay [6] and in assay [7] was over 300 µM throughout. Besides, the Ratio IC50 in assay [1] came to 1.

As for `COc1ccc2nc(/C=C/c3ccc([N+](=O)[O-])cc3)n(-c3cccc(C(=O)O)c3)c(=O)c2c1`, the IC50 is 238 µM in assay [3] (read-out: IC50); 238 µM in assay [4] (read-out: IC50); 21 µM in assay [5]; 16 µM in assay [6]; over 300 µM in assay [7]. The Ratio IC50 in assay [2] was 15.

In the case of `O=C(O)c1ccc(-n2c(/C=C/c3ccc([N+](=O)[O-])cc3)nc3ccc(I)cc3c2=O)cc1`, the 50% inhibitory concentration (IC50) in assay [3] (read-out: IC50) was over 300 µM; in assay [4] (read-out: IC50), over 300 µM; in assay [5], 2 µM; in assay [6], 1 µM; in assay [7] it was over 300 µM. Besides, the Ratio IC50 in assay [2] was over 150.

Regarding `COc1ccc2nc(/C=C/c3cccc([N+](=O)[O-])c3)n(-c3ccc(C#N)cc3)c(=O)c2c1`, the concentration for half-maximal inhibition (IC50) in assay [3] (read-out: IC50), in assay [4] (read-out: IC50), in assay [5], in assay [6] and in assay [7] was over 300 µM throughout. For the same compound, the Ratio IC50 in assay [1] came out at 1.

Turning to `O=C(O)c1ccc(/C=C/c2nc3ccccc3c(=O)n2-c2ccc(C(=O)O)cc2)cc1`, the 50% inhibitory concentration (IC50) in assay [3] (read-out: IC50), in assay [4] (read-out: IC50), in assay [5], in assay [6] and in assay [7] was over 300 µM in each case. For the same compound, the Ratio IC50 in assay [1] worked out at 1.

Take `O=C(O)c1ccc(-n2c(/C=C/c3cccc([N+](=O)[O-])c3)nc3cc4c(cc3c2=O)OCO4)cc1`: the half-maximal inhibitory concentration (IC50) in assay [3] (read-out: IC50) is 112 µM; in assay [4] (read-out: IC50), 162 µM; in assay [5], 40 µM; in assay [6], 36 µM; in assay [7], over 300 µM. Also, in assay [2], the Ratio IC50 worked out at 3.
